In ChEMBL document CHEMBL1268891, “Novel synthetic 2-amino-10-(3,5-dimethoxy)benzyl-9(10H)-acridinone derivatives as potent DNA-binding antiproliferative agents” (Bioorg Med Chem, 2010):
Active and inactive are the calls of the source. The rule behind the calls is not given here.

Tests used:
A549 = assay: Cytotoxicity against human A549 cells after 48 hrs by MTT assay; format: functional, cell-based; details: A549, 48 h
Outline: (§1)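 A549, HepG2 and MCF7 cells grown in DMEM with 10% FBS and penicillin/streptomycin at 37 °C, 5% CO₂. Seeded at 2×10^5 cells/mL and treated with graded doses from DMSO stock, in quintuplicate, for 48 h. MTT added for 4 h, formazan dissolved in DMSO and read at 490 nm. IC50 is the concentration giving 50% growth inhibition.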

MCF7 = assay: Cytotoxicity against human MCF7 cells after 48 hrs by MTT assay; format: functional, cell-based; details: MCF7, 48 h; outline: as §1
HepG2 = assay: Cytotoxicity against human HepG2 cells after 48 hrs by MTT assay; format: functional, cell-based; details: HepG2, 48 h; outline: as §1
CCRF-CEM = assay: Cytotoxicity against human CCRF-CEM cells after 48 hrs by MTT assay; format: functional, cell-based
Outline: as §1, with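 “CCRF-CEM” for “A549, HepG2 and MCF7”, “RPMI 1640” for “DMEM”, “exposed to” for “treated with”, “MTT (5 mg/mL)” for “MTT”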

Calf thymus DNA [1] = assay: Binding affinity to calf thymus DNA assessed as intercalation by UV-vis spectral analysis; format: nucleic-acid assay; details: Bos taurus
Outline: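 Compound at 40 μM titrated with ct DNA at 0–80 μM in 10 mM Tris-HCl, 50 mM NaCl, pH 7.2. Incubated 5 min, then spectra read in a 1.0 cm quartz cell. Kb obtained from a plot of [DNA]/(εa−εf) against [DNA], with DNA concentration in base pairs.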

[2] = biological target: T1, DNA topoisomerase 1 (Homo sapiens) (UniProt P11387); assay: Inhibition of human recombinant DNA topoisomerase 1-mediated DNA cleavage assessed as relaxation of supercoiled pBR322 plasmid DNA at 50 uM […] by ethidium bromide staining
T1 sequence (whole entry): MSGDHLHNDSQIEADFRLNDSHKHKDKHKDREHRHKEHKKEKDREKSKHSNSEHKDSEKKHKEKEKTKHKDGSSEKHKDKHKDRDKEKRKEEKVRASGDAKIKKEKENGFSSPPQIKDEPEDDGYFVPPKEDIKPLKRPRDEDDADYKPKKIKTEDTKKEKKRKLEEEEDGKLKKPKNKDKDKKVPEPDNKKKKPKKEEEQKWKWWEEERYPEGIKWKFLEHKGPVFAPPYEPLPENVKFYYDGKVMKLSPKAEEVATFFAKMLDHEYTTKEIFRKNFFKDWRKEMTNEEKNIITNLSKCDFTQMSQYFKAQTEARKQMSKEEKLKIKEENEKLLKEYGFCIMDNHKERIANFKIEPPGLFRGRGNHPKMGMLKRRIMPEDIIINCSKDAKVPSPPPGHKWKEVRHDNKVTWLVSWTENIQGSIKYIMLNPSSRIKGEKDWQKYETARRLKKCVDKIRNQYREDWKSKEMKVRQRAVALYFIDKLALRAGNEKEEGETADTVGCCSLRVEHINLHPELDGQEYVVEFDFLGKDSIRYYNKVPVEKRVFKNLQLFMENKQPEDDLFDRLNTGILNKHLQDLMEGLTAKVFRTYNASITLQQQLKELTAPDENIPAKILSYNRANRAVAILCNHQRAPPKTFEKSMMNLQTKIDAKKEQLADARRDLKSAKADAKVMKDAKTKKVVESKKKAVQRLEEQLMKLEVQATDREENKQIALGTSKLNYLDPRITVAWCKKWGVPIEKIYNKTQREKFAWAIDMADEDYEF
Outline: (§2)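 pBR322 (100 ng) incubated with 1.0 unit recombinant human topoisomerase I, with or without compound (10–50 or 250 μM), for 30 min at 37 °C. DMSO control included. Products run on 1% agarose in TAE at 100 V for 25 min and stained with ethidium bromide.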

[3] = biological target: T1, DNA topoisomerase 1 (Homo sapiens); assay: Inhibition of human recombinant DNA topoisomerase 1-mediated DNA cleavage assessed as relaxation of supercoiled pBR322 plasmid DNA at 250 uM […] by ethidium bromide staining; outline: as §2
Calf thymus DNA [4] = assay: Binding affinity to calf thymus DNA assessed as intercalation at 20 uM by fluorescence emission spectral analysis; format: nucleic-acid assay; details: Bos taurus
Outline: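 Compound at about 20 μM final (from 5 mM DMSO stock) in 10 mM Tris-HCl, 50 mM NaCl, pH 7.2, with or without ct DNA at 20 or 40 μM final. Emission recorded after equilibrium on excitation at 380 nm. DNA concentration set by A260 (6600 M⁻¹ cm⁻¹ per phosphate; A260:A280 1.87).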

Row | Kb (Calf thymus DNA [1]) | Activity [2] | Activity [3] | Activity (Calf thymus DNA [4]) | Compound | IC50 (A549) | IC50 (MCF7) | IC50 (HepG2) | IC50 (CCRF-CEM)
1 |  | inactive | Active |  | COc1cc(Cn2c3ccccc3c(=O)c3cc(NC(=O)CCCCN)ccc32)cc(OC)c1 |  |  |  | 1190 nM
2 |  | inactive | Active |  | COc1cc(Cn2c3ccccc3c(=O)c3cc(NC(=O)CCN(CCO)CCO)ccc32)cc(OC)c1 |  |  |  | 950 nM
3 |  | inactive | Active |  | COc1cc(Cn2c3ccccc3c(=O)c3cc(NC(=O)CCCN)ccc32)cc(OC)c1 |  |  |  | 670 nM
4 | 1.5 ×10⁵ /M | Active |  | Active | COc1cc(Cn2c3ccccc3c(=O)c3cc(NC(=O)CN)ccc32)cc(OC)c1 | 3400 nM | 11700 nM | 6500 nM | 390 nM
5 |  | inactive | Active |  | CCN(CC)CCC(=O)Nc1ccc2c(c1)c(=O)c1ccccc1n2Cc1cc(OC)cc(OC)c1 |  |  |  | 720 nM
6 |  | inactive | Active |  | COc1cc(Cn2c3ccccc3c(=O)c3cc(NC(=O)CCN)ccc32)cc(OC)c1 |  |  |  | 2550 nM
7 |  | inactive | Active |  | COc1cc(Cn2c3ccccc3c(=O)c3cc(NC(=O)CCN(C)C)ccc32)cc(OC)c1 |  |  |  | 910 nM

The next lines start with the compound.

Row | Compound | Kb (Calf thymus DNA [1]) | Activity [2] | Activity [3] | Activity (Calf thymus DNA [4]) | IC50 (A549) | IC50 (MCF7) | IC50 (HepG2) | IC50 (CCRF-CEM)
8 | COc1cc(Cn2c3ccccc3c(=O)c3cc(NC(=O)CCN4CCCC4)ccc32)cc(OC)c1 | 5 ×10⁴ /M | inactive | Active | Active | 25900 nM | 5700 nM | 4000 nM | 280 nM
9 | COc1cc(Cn2c3ccccc3c(=O)c3cc(NC(=O)CCCCCN)ccc32)cc(OC)c1 |  | inactive | Active |  |  |  |  | 750 nM
10 | COc1cc(Cn2c3ccccc3c(=O)c3cc(NC(=O)C(C)N)ccc32)cc(OC)c1 (stereo unspecified) |  | inactive | Active |  |  |  |  | 610 nM
11 | COc1cc(Cn2c3ccccc3c(=O)c3cc(NC(=O)CCN4CCOCC4)ccc32)cc(OC)c1 |  | inactive | Active |  |  |  |  | 3010 nM
12 | COc1cc(Cn2c3ccccc3c(=O)c3cc(NC(=O)CCN4CCCCC4)ccc32)cc(OC)c1 |  | inactive | Active |  |  |  |  | 600 nM
13 | COc1cc(Cn2c3ccccc3c(=O)c3ccccc32)cc(OC)c1 |  | inactive | Active |  |  |  |  | 
14 | COc1cc(Cn2c3ccccc3c(=O)c3cc(NC(=O)C(N)C(C)C)ccc32)cc(OC)c1 (stereo unspecified) |  | inactive | Active |  |  |  |  | 810 nM
15 | COc1cc(Cn2c3ccccc3c(=O)c3cc(NC(=O)C(N)CCCCN)ccc32)cc(OC)c1 (stereo unspecified) |  | inactive | Active |  |  |  |  | 750 nM
16 | COc1cc(Cn2c3ccccc3c(=O)c3cc(NC(=O)CCN4CCC(O)CC4)ccc32)cc(OC)c1 |  | inactive | Active |  |  |  |  | 640 nM
